What was measured:
ARPE19 cells [1] = experiment: ARPE19 proliferation assay; format: cell-based, human; settings: 48 hour treatment
PPIX and heme in HRECs = experiment: Porphyrin and heme analysis; format: cell-based, human; settings: 30 μM 4e ± 1 mM 5-ALA
Summary of the method: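 HRECs were grown to 80% confluence and serum-starved overnight. Cells received DMSO or 30 μM test compound for 1 h, then 1 mM 5-ALA or water for a further 2 h. They were pelleted in cold PBS and frozen. Heme and porphyrins were quantified by a core facility following its posted protocols. n=3.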

[2] = target: dopamine D2 receptor DRD2S (Homo sapiens, UniProt P14416); experiment: SafetyScan off-target analysis, DRD2S; format: cell-based
Chain of dopamine D2 receptor DRD2S (P14416 1-414 isoform P14416-2): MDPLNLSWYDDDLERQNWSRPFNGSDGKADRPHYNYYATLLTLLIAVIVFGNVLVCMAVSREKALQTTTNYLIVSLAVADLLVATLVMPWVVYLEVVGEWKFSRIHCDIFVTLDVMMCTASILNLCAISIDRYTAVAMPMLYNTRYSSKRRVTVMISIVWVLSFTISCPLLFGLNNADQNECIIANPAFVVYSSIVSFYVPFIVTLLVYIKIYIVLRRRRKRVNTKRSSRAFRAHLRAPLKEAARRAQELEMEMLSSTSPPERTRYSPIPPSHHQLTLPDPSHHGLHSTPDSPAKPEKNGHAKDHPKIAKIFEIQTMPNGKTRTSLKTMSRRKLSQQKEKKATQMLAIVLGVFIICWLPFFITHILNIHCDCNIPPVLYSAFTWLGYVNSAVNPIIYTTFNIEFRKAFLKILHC

[3] = system: COXIV subunit I expression in HRECs; experiment: Immunoblot for hemoprotein COXIV subunit I; format: cell-based, human; settings: 16 hours, dose dependent (10, 30 or 100 μM)
Summary of the method: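 HRECs were treated 16 h with test compound (10, 30 or 100 μM), a reference FECH inhibitor (10 μM) or DMSO. Arms were: 6 h pretreatment with 100 μM succinylacetone or water, or after treatment, medium replaced by EBM-2 with 0.2% serum and 10 μM hemin. Lysate protein (40 μg) was run on 12% SDS-PAGE and PVDF, probed with anti-COX4I1 (1:1000) and β-actin (1:2000). n=3 biological.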

[4] = system: choroidal neovascularization
recombinant FECH [5] = target: T1, recombinant FECH (Homo sapiens, UniProt P22830); experiment: 4e-FECH enzyme kinetic analysis; format: biochemical; settings: vs. substrate mesoporphyrin IX; Vmax consistent, KM increased
T1 sequence (P22830 55-423): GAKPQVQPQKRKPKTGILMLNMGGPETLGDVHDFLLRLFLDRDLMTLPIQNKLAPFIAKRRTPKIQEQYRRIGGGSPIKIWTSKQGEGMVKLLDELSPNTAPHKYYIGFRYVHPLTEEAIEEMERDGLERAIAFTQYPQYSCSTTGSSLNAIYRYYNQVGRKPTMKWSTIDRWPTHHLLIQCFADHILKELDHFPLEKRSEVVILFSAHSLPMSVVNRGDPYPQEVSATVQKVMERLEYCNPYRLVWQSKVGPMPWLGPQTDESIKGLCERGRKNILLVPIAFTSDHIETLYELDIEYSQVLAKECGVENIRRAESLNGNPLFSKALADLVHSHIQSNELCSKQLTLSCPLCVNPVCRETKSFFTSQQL

HRECs [6] = experiment: Scratch wound migration assay; format: cell-based, human; settings: 8 hour treatment, dose dependent
Summary of the method: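 HRECs were grown to confluence in 96-well plates at 37°C, scratched down the well centre with a pipette tip, and treated with test compound. Brightfield images were taken at 8 h. Cells migrating into the scratch were counted manually in six images per treatment and normalised to DMSO. Replicate runs were live-imaged. n=4 technical.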

[7] = system: iCEC2 choroidal endothelial cells; experiment: iCEC2 proliferation assay; format: cell-based, human; settings: 48 hour treatment
[8] = system: Human Retinal Endothelial Cell (HREC); experiment: HREC proliferation assay; format: cell-based; settings: 48 hour treatment, qualitative
recombinant FECH [9] = target: T1, recombinant FECH; experiment: FECH enzymatic activity assay; format: biochemical; settings: for inhibitory activity against recombinant FECH: qualitative
[10] = system: FECH activity in HRECs (PPIX accumulation); experiment: Protoporphyrin IX buildup assay; format: cell-based, human; settings: highest dose, co-treated with 5-ALA, 3 hour treatment, vs. DMSO
HRECs [11] = experiment: Matrigel-based tube formation assay; format: cell-based, human; settings: 8 hour treatment, qualitative
Summary of the method: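 Matrigel was solidified 20 min at 37°C. HRECs were added at 15,000/well in EGM-2 and dosed with test compound in DMSO. Tubes were watched by brightfield every 2 h and imaged at 8 h. Total tubule length from six images per treatment was normalised to DMSO controls. n=6 technical.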

HRECs [12] = experiment: In vitro apoptosis assays; format: cell-based, human; settings: 16 hour treatment, 10, 30 and 100 μM
Summary of the method: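 HRECs on coated chamber slides, 70% confluent, were treated 16 h with vehicle, test compound (10, 30, 100 μM), or positive controls (1 μM staurosporine for caspase, 10 μM DNase I for TUNEL). After 4% PFA fixation: Triton permeabilisation, anti-cleaved caspase-3 (1:200, overnight, 4°C), fluorescent secondary and Hoechst; or a Click-iT TUNEL kit. Stained cells were counted as % of nuclei in three 40x fields. Three biological repeats.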

HRECs [13] = settings: ref Basavarajappa et al., 2017; cited from earlier work
HRECs [14] = settings: ref Basavarajappa et al., 2017; cited from earlier work; remark: listed apart in the source
[15] = system: Human Retinal Endothelial Cell (HREC); settings: HRECs; ref Basavarajappa et al., 2017; cited from earlier work
ARPE19 cells [16] = settings: ref Basavarajappa et al., 2017; cited from earlier work
[17] = recombinant FECH activity assay

CC(C)(C)c1ccc(-c2nc3[nH]c(CNc4ccc5ccccc5n4)cc(=O)n3n2)cc1 [4e, 2-(4-(tert-Butyl)phenyl)-5-((quinolin-2-ylamino)methyl)-[1,2,4]triazolo[1,5-a]pyrimidin-7(4H)-one]
antiproliferative effect on ARPE19 cells (ARPE19 cells [1]): did not have a substantial antiproliferative effect | PPIX level in HRECs (PPIX and heme in HRECs): buildup of FECH substrate PPIX | heme level in HRECs (PPIX and heme in HRECs): decrease in heme | EC50 [2]: 98 µM | COXIV subunit I levels in HRECs [3]: decreased COXIV levels | ocular toxicity (fundus images, OCT) ([4]; day 0, 7 and 14 after laser, intravitreal): no obvious signs of toxicity | decrease in lesion volume (agglutinin and GS-IB4 signal, choroidal flat mounts) ([4]; day 14, both tested doses (50 and 100 μM intravitreal)): > 50% | OCT lesion volume relative to control ([4]; day 14, final intravitreal concentrations of 50 μM as well as 100 μM): significantly reduced | leakage on fluorescein angiography (FA) ([4]; day 14, qualitative): smaller | mode of inhibition (recombinant FECH [5]): competitive inhibition | HREC migration (HRECs [6]): blocked the migration ability | proliferation of iCEC2 cells [7]: more potent than NMPP | HREC proliferation (antiproliferative effect) [8]: anti-proliferative | inhibitory activity against recombinant FECH (recombinant FECH [9]): showed inhibitory activity | IC50 value (range in words) (recombinant FECH [9]; [17]): high nanomolar range | PPIX accumulation in HRECs [10]: statistically significant PPIX accumulation | HREC tube formation (HRECs [11]): blocked tube formation of HRECs | apoptosis in HRECs (cleaved caspase-3, TUNEL) (HRECs [12]): did not lead to apoptosis

CCCc1cc(=O)n2nc(CNc3ccc(C)cc3)nc2[nH]1 [5c, 5-Propyl-2-((p-tolylamino)methyl)-[1,2,4]triazolo[1,5-a]pyrimidin-7(4H)-one]
HREC proliferation (antiproliferative effect) [8]: anti-proliferative | IC50 value (range in words) (recombinant FECH [9]; [17]): high nanomolar range | HREC tube formation (HRECs [11]): blocked tube formation of HRECs

CCCc1cc(=O)n2nc(CNc3ccc(Cl)cc3)nc2[nH]1 [5f, 2-(((4-Chlorophenyl)amino)methyl)-5-propyl-[1,2,4]triazolo[1,5-a]pyrimidin-7(4H)-one]
inhibitory activity against recombinant FECH (recombinant FECH [9]): potent FECH inhibitors

CCCc1cc(=O)n2nc(CNc3ccc(F)c(Cl)c3)nc2[nH]1 [5i, 2-(((3-Chloro-4-fluorophenyl)amino)methyl)-5-propyl-[1,2,4]triazolo[1,5-a]pyrimidin-7(4H)-one]
HREC proliferation (antiproliferative effect) [8]: did not affect HREC proliferation | inhibitory activity against recombinant FECH (recombinant FECH [9]): strongest inhibitory activity

CCCc1cc(=O)n2nc(CNc3ccc(F)c(F)c3)nc2[nH]1 [5k, 2-(((3,4-Difluorophenyl)amino)methyl)-5-propyl-[1,2,4]triazolo[1,5-a]pyrimidin-7(4H)-one]
HREC proliferation (antiproliferative effect) [8]: did not affect HREC proliferation | inhibitory activity against recombinant FECH (recombinant FECH [9]): strongest inhibitory activity

N-methylprotoporphyrin [NMPP]
inhibition of HREC migration, active concentrations (HRECs [13]): single-digit micromolar concentrations | inhibition of HREC tube formation, active concentrations (HRECs [14]): single-digit micromolar concentrations | GI50 [15]: 30 µM | proliferation of iCEC2 cells [7]: antiproliferative | FECH activity inhibition (recombinant FECH [9]; 10 μM, positive control in the screen): completely inhibited | IC50 (recombinant FECH [9]; [17]): 0.45 µM | proliferation of ARPE19 cells (ARPE19 cells [16]): did not block proliferation

From paper PMC9233146 (Cell chemical biology, 2022)
